Active and inactive are the calls of the source. The calls are words filed in the database; no cut-off is given here.
Columns and labels:
Format in all cases: functional
[1] = Vascular activity in receptor-dependent rat mesenteric resistance artery assessed as inhibition of noradrenaline-induced contraction at 3 x 10^-6 M after 5 mins relative to maximal response to KCl; design: scale not given: the % may be the effect or the level left
[2] = Vascular activity in receptor-dependent rat mesenteric resistance artery assessed as inhibition of noradrenaline-induced contraction at 3 x 10^-6 M after 5 mins
How it was run: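 Rat mesenteric resistance arteries set to optimal diameter (OD = 0.9 L100, from the diameter at 100 mmHg transmural pressure). Rings pre-incubated with test agent at 3 x 10^-6 M, then given a dose–response curve to noradrenaline as the receptor-dependent contraction. Inhibition read against control arteries, p<0.05.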

Rattus norvegicus = species: Rattus norvegicus; test: (§1) Vascular activity in receptor-independent rat mesenteric resistance artery assessed as inhibition of KCl-induced contraction at 3 x 10^-6 M after 5 mins
How it was run: (§2)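 Receptor-independent response in rat mesenteric resistance arteries normalized to optimal diameter at 100 mmHg transmural pressure. After pre-incubation with test agent at 3 x 10^-6 M, maximal contraction to 75 mM KCl was recorded. Block was judged against control arteries, p<0.05.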

[3] = as §1; how it was run: as §2

SMILES	Activity [1] [%]	pD2 [2]	inhibition (Rattus norvegicus)	inhibition at 3 µM [3] [%]
CC(C)N1CCC(OC(c2ccc(F)cc2)c2ccc(F)cc2)CC1	121	4.48	Active	–
COC(=O)[C@H]1[C@@H](OC(=O)c2ccccc2)C[C@@H]2CC[C@H]1N2C [COCAINE]	130	6.52	inactive	–
CCCCN1CCC(OC(c2ccc(Cl)cc2)c2ccc(Cl)cc2)CC1	99	4.26	Active	–
Fc1ccc(C(OC2CCNCC2)c2ccc(F)cc2)cc1	116	5.17	–	70
CN1CCC(OC(c2ccc(F)cc2)c2ccc(F)cc2)CC1	121	5.1	–	70
CN1CCC(OC(c2ccccc2)c2ccc(Cl)cc2)CC1 (stereo not drawn)	113	5.08	–	70
NC[C@H](O)c1ccc(O)c(O)c1.O=C(O)C(O)C(O)C(=O)O	122	5.95	–	–
CN1CCC(OC(c2ccccc2)c2ccccc2)CC1 [DIPHENYLPYRALINE]	129	5.38	–	70

Source: ChEMBL document CHEMBL3259732, “Vascular effects of diphenylmethoxypiperidine-derived dopamine uptake inhibitors” (2014)
